Rce1 inh – yeast Rce1p protease inhibitors, primary screen, biochemical, fluorescence, cell-free homogeneous | calls only | AID 2563, 2010 | hit rate 0.27% among 290,000 | yeast membranes, quenched prenylated peptide cleavage fluorescence;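 active = fall in fluorescence gain of 50% or more versus controls, with final raw signal at or below 3038400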;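 note: plate controls were neutral control wells for no effect and wells lacking membranes for full effect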
Target sequence (Q03530 whole entry, looked up): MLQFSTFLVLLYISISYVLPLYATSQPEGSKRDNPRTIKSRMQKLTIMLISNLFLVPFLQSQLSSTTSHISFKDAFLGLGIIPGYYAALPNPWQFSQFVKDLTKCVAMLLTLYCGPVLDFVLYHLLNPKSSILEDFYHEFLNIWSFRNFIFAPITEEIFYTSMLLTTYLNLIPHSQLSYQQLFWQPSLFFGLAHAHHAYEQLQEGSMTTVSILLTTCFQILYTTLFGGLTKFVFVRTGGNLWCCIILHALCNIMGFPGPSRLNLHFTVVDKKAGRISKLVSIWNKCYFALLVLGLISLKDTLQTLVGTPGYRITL
CAL PDZ FP-1 – CAL PDZ peptide-binding inhibitors, primary screen, biochemical, fluorescence polarization, Cer-tagged CAL PDZ, HTS | Golgi-associated PDZ and coiled-coil motif-containing protein (Homo sapiens), Q9HD26 | purified CAL PDZ, TMR-peptide fluorescence polarization, 1 h | inhibition, % at 20 µM | hit rate 0.02% among 330,000 | AID 504414, 2011;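 active = highest replicate inhibition of at least 40%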;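 note: plate controls were DMSO neutral control wells for no effect and unlabeled competitor peptide control wells for full effect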
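Read-out basis: mP drop reported as inhibition | Assay system: Tagged CAL PDZ protein CerCALP, purified | Benchmarks: Unlabelled peptide for full inhibition, DMSO wells as neutral | Schedule: 1 h incubation at room temperature before polarization reading | Buffer or medium: Sodium phosphate/NaCl buffer pH 7.4 with TCEP, IgG, Thesit | Doses: Single point, 20 µM | Measured by: Fluorescence polarization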
CAL PDZ FP-2 – untagged CAL PDZ binding inhibitors, primary screen, biochemical, fluorescence polarization, HTS. inhibition, % at 24.9 µM. purified CAL PDZ, TMR-peptide fluorescence polarization, 1 h. hit rate 0.92% among 300,000. Golgi-associated PDZ and coiled-coil motif-containing protein (Homo sapiens), Q9HD26. AID 602252, 2012;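 active = mean inhibition of at least 30% with at least half of replicates also reaching 30%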;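 note: 0% = DMSO neutral control and 100% = excess unlabeled competitor peptide PRC23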
AI-2 QS mod – Vibrio harveyi AI-2 quorum sensing modulators, primary screen, JMH597 strain, luminescence/OD600 ratio. Vibrio harveyi JMH597 AI-2 luminescence/OD600 ratio, 9 h; active compounds read low; strain lacks LuxN and CqsS sensors; 0 = neutral-control median. activity change, % at 7.5 µM. hit rate 0.4% among 300,000. AID 2094, 2009; in the data active = activity change below about -75%, passing the limit was not always enough;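 note: luminescence divided by OD600 gain over 9 h not by final OD600 alone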
ARNT TACC3 PPI – disruptors of ARNT/TACC3 protein interaction, primary screen, biochemical, AlphaScreen, single concentration; inhibition, % at 9.99 µM; Transforming acidic coiled-coil-containing protein 3 (Homo sapiens), Q9Y6A5; hit rate 0.66% among 390,000; AlphaScreen His-ARNT PAS-B/GST-TACC3 binding, luminescence; TACC3 fragment carries E629A point mutation; AID 623870, 2012;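 active = mean inhibition of replicates at least 50% and at least half of replicates each reaching 50%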;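 note: 0% = complete ARNT plus TACC3 wells and 100% = ARNT alone without TACC3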
An asterisk follows results filed as active; i = inactive; · = no result shown; + = active, no number. Compounds with a hit are over-represented: about 1.7% of the library has one in this group of screens.

SMILES | Rce1 inh | CAL PDZ FP-1 | CAL PDZ FP-2 | AI-2 QS mod | ARNT TACC3 PPI
Cc1ccc(C(=O)NCc2ccc3c(c2)OCO3)cc1C | i | -1 | -1 | -52 | -4
CC(C)CC(=O)NC(=S)Nc1ccc(S(=O)(=O)Nc2nccs2)cc1 | + | -3 | 0 | 8 | -2
CCCn1c(=O)c2c(nc3n2CCCN3Cc2ccccc2)n(C)c1=O | i | 0 | -3 | 5 | 49*
C=CCOc1ccc(C2C(C(=O)c3ccco3)=C(O)C(=O)N2CCCN(CC)CC)cc1 (centres undefined) | i | -2 | 0 | 4 | 7
Cc1ccc(S(=O)(=O)Nc2cccc3c2O[C@@H](CN(C)Cc2ccncc2)[C@@H](C)CN([C@@H](C)CO)C3=O)cc1 | · | · | · | · | 9
Cc1cccc(NC(=O)CSc2nnc(CSc3nc(C)cc(C)n3)n2Cc2ccco2)c1 | i | -1 | 4 | 15 | -9
COC(=O)c1c(NC(=O)c2ccccc2)sc(Cc2ccccc2)c1C | i | · | -2 | 21 | -2
O=C(Cn1c(-c2cncs2)nc2ccccc21)NCc1ccccc1 | i | 1 | 0 | 12 | 12
O=C(CN1CCN(c2ccccc2)CC1)Nc1ccccc1Cl | i | -2 | 0 | 13 | ·
O=c1c(Cc2ccc(Cl)cc2Cl)c(O)ccn1Cc1ccc(Cl)cc1 | i | -1 | 3 | 16 | 1
COCCN1C=C(C(=O)OC)C(c2ccc(OC)c(OC)c2)C(C(=O)OC)=C1 | i | -2 | -6 | 2 | -7
CN(CC(=O)Nc1ccc(F)c(F)c1F)C(=O)c1n[nH]c(=O)c2ccccc12 | · | 0 | -2 | · | ·
CSc1ccc(/C=C/C(=O)c2ccc(O)cc2)cc1 | i | -1 | 0 | -93* | -2
Cn1c(=O)c(C(=O)NCCO)c(O)c2ccccc21 | + | 0 | 3 | 12 | -8
COc1cccc(C(NC(C)=O)c2ccc3cccnc3c2O)c1 (centres undefined) | · | -20 | 1 | · | 100*
CC(=O)CSc1nc2c(c(=O)[nH]c(=O)n2C)n1Cc1cccc(Br)c1 | i | -1 | 57* | 8 | -2
CCOc1ccc2nc(N(CCN(CC)CC)C(=O)/C=C/c3cccs3)sc2c1 | i | -1 | 31* | 18 | -3
Nc1[nH]c(N=NC(=O)c2ccccc2O)c2ccccc12 | i | 0 | -2 | 1 | 60*
CC(=O)N(c1ccc(C)cc1)S(=O)(=O)c1ccc(Cl)cc1 | i | -1 | 46* | 15 | -3
COc1ccc(NC(=O)c2cc(-c3ccccn3)nc3c(C)cc(C)cc23)c(C)c1 | i | -2 | -3 | 0 | ·
O=C(NCc1ccco1)C(=S)N1CCCCC1 | i | -2 | -2 | 29 | -4
COC(=O)CCC(=O)OC1(C)C(=O)C=C2C=C(C3CC3)N(CCCCO)C=C2C1=O (centres undefined) | i | 1 | 2 | -4 | 32*
CN(CC(=O)Nc1cc(Cl)cc(Cl)c1)Cc1cccs1 | i | 0 | -3 | -1 | -6
O=[N+]([O-])C(=C1Nc2ccccc2N1)/C(Cl)=C(/Cl)Br | i | -3 | 0 | 31 | 61*
COc1ccc(CN2C(=O)c3cccnc3C2=O)cc1S(=O)(=O)N1CC(C)CC(C)C1 (centres undefined) | i | -1 | 4 | 9 | 29*
SMILES | Rce1 inh | CAL PDZ FP-1 | CAL PDZ FP-2 | AI-2 QS mod | ARNT TACC3 PPI
CC(C)CNC(=O)C(=O)NCCCN1CCOCC1 | i | -1 | -1 | 17 | -17
COc1ccc(C(N)c2nccc3cc(OC)c(OC)cc23)cc1OC (centres undefined) | i | -1 | 2 | -1 | 72*
Cc1cccc(-c2oc3ccccc3c2C#CCCO)c1 | + | -1 | -2 | 7 | -6
COc1ccc(OC)c2sc(N3CCc4ccccc4C3)nc12 | i | -1 | 33* | 10 | -1
O=C(N[C@@H]1CC[C@@H](CCn2cc(-c3ccccn3)nn2)O[C@H]1CO)c1ccncc1 | · | · | · | · | 62*
CC(=O)N1CC(=O)N(OCc2ccccc2)C1c1ccc(Cl)cc1Cl (centres undefined) | i | 1 | -3 | 13 | -2
c1ccc(OCCCCN2CCOCC2)cc1 | i | 0 | -2 | 5 | -3
CCOc1ccc(NS(=O)(=O)c2cc(C(=O)NCCCN3CCOCC3)ccc2C)cc1 | · | 0 | 26 | · | 0
CCN(CC)S(=O)(=O)c1ccc(C)c(NC(=O)CNCCN(C(C)C)C(C)C)c1 | i | 0 | 1 | 19 | 2
CNC(=O)CC1C(=O)N(c2ccc(Cl)cc2)C(=S)N1NC(=O)c1cccc(F)c1 (centres undefined) | i | -1 | -2 | 18 | -6
O=C(N/N=C(\c1ccccc1)c1cccnc1)c1cccc(F)c1 | i | -4 | -2 | 9 | 57*
CSc1nc2sc3c(c2c(=O)n1C)CCC3 | i | -1 | 71* | 14 | -11
CC(c1ccccc1)N1C(=O)c2cccnc2C1=O (centres undefined) | i | 0 | · | 23 | 9
O=C1C(Cc2c[nH]c3ccccc23)NC(=S)N1Cc1ccccc1 (centres undefined) | + | 1 | -1 | 22 | 20
CCCN1CC23C=CC(O2)C(C(=O)O)C3C1=O (centres undefined) | i | -2 | · | 15 | 1
Cc1ccc(OCC(=O)NCCCNC(=O)c2ccccn2)cc1C | i | -1 | · | 11 | -2
COc1cccc(NC(=O)CN(C)CC(=O)Nc2ccc(Br)cc2)c1 | i | -2 | 47* | 1 | -16
O=C(N/N=C/c1ccccn1)c1ccncc1 | i | 0 | · | 14 | 69*
Cc1nnc(NC(=O)c2ccc(F)c(S(=O)(=O)N3CCOCC3)c2)s1 | · | 0 | -3 | · | -14
COc1cccc2sc3ccc(C#CC4(O)CCCCC4)cc3c(=O)c12 | + | 0 | 4 | -45 | -6
CSc1nc(NCCOCCO)c2sc3nc(-c4ccco4)c4c(c3c2n1)CCC4 | i | 0 | 66* | -11 | -32
O=C(NCCCn1ccnc1)C(=O)NCC(c1cccnc1)N1CCN(c2ccc(F)cc2)CC1 (centres undefined) | i | 0 | · | -2 | ·
COc1ccc(C(CC(=O)O)NC(=O)c2ccccc2[N+](=O)[O-])cc1 (centres undefined) | i | 0 | 31* | 15 | ·
CC1CCCN(C(=O)Cn2cnc3c2c(=O)n(C)c(=O)n3C)C1 (centres undefined) | i | · | 36* | -4 | -4
